One data set has as its system Ebolavirus. Briefly: Antiviral activity against Ebolavirus H. sapiens-wt/1995/Kikwit-9510621 infected in African green monkey Vero cells assessed as inhibition of viral infection pretreated for 2 hrs followed by viral infection and measured after 48 hrs by EboV GP immunostaining based high content imaging analysis. Type of data set: functional, organism-based. The following applies: Orthoebolavirus, H. sapiens-wt/1995/Kikwit-9510621, Vero.

Data set [1] in a line: Toxicity in 6 hrs post fertilized zebrafish embryo assessed as tail detachment up to 50 uM up to 120 hrs post fertilization by inverted microscopic method. The arrangement: species or system Danio rerio. The conditions noted are these: in vivo.
A short description of data set [2]: Toxicity in 6 hrs post fertilized zebrafish embryo assessed as teratogenic effect by measuring malformation of head up to 50 uM up to 120 hrs post fertilization by inverted microscopic method. The class given is tissue-based, Danio rerio. The conditions noted are these: in vivo.
Data set [3] is described as follows: Toxicity in 6 hrs post fertilized zebrafish embryo assessed as teratogenic effect by measuring malformation of eyes up to 50 uM up to 120 hrs post fertilization by inverted microscopic method. On the set-up: species or system Danio rerio. The conditions noted are these: in vivo.
Data set [4] in a line: Toxicity in 6 hrs post fertilized zebrafish embryo assessed as teratogenic effect by measuring malformation of sacculi/otoliths up to 50 uM up to 120 hrs post fertilization by inverted microscopic method. On the set-up: species or system Danio rerio. The following applies: in vivo.
The nature of data set [5]: Toxicity in 6 hrs post fertilized zebrafish embryo assessed as teratogenic effect by measuring malformation of notochord up to 50 uM up to 120 hrs post fertilization by inverted microscopic method. The following applies: in vivo. The class given is tissue-based, Danio rerio.
A short description of data set [6]: Toxicity in 6 hrs post fertilized zebrafish embryo assessed as teratogenic effect by measuring malformation of tail up to 50 uM up to 120 hrs post fertilization by inverted microscopic method. The following applies: in vivo. Type of data set: tissue-based, Danio rerio.
A short description of data set [7]: Toxicity in 6 hrs post fertilized zebrafish embryo assessed as teratogenic effect by measuring scoliosis up to 50 uM up to 120 hrs post fertilization by inverted microscopic method. The arrangement: species or system Danio rerio. The following applies: in vivo.
Data set [8] is described as follows: Toxicity in 6 hrs post fertilized zebrafish embryo assessed as teratogenic effect by measuring effect on heart beat frequency up to 50 uM up to 120 hrs post fertilization by inverted microscopic method. The following applies: in vivo. On the set-up: species or system Danio rerio.
Data set [9] in a line: Toxicity in 6 hrs post fertilized zebrafish embryo assessed as teratogenic effect by measuring effect on blood circulation up to 50 uM up to 120 hrs post fertilization by inverted microscopic method. On the set-up: species or system Danio rerio. The conditions noted are these: in vivo.
Data set [10] can be described thus: Toxicity in 6 hrs post fertilized zebrafish embryo assessed as teratogenic effect by measuring pericardial edema up to 50 uM up to 120 hrs post fertilization by inverted microscopic method. The conditions noted are these: in vivo. On the set-up: species or system Danio rerio.
Data set [11] can be described thus: Toxicity in 6 hrs post fertilized zebrafish embryo assessed as teratogenic effect by measuring yolk edema up to 50 uM up to 120 hrs post fertilization by inverted microscopic method. On the set-up: species or system Danio rerio. The following applies: in vivo.
Data set [12] is described as follows: Toxicity in 6 hrs post fertilized zebrafish embryo assessed as teratogenic effect by measuring yolk absorption up to 50 uM up to 120 hrs post fertilization by inverted microscopic method. On the set-up: species or system Danio rerio. The following applies: in vivo.
Data set [13] can be described thus: Toxicity in 6 hrs post fertilized zebrafish embryo assessed as teratogenic effect by measuring liver morphology and color up to 50 uM up to 120 hrs post fertilization by inverted microscopic method. The following applies: in vivo. Type of data set: tissue-based, Danio rerio.
A short description of data set [14]: Toxicity in 6 hrs post fertilized zebrafish embryo assessed as teratogenic effect by measuring growth retardation up to 50 uM up to 120 hrs post fertilization by inverted microscopic method. The arrangement: species or system Danio rerio. The following applies: in vivo.
Data set [15] is described as follows: Hepatotoxicity in 6 hrs post fertilized transgenic l-fabp:EGFP zebrafish embryo assessed as change in liver area index up to 30 uM up to 120 hrs post fertilization by fluorescence assay. The class given is toxicity, Danio rerio. The following applies: in vivo. The gist of the method: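 Tg(l-fabp:EGFP) zebrafish embryos exposed from 6 hpf. At 120 hpf, liver area index (liver area/lateral body area) and liver fluorescence assessed by in vivo imaging.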

Data set [16] can be described thus: Hepatotoxicity in 72 hrs post fertilized transgenic l-fabp:EGFP zebrafish embryo assessed as change in liver fluorescence up to 80 uM up to 120 hrs post fertilization by fluorescence assay. Type of data set: toxicity, Danio rerio. The following applies: in vivo. The method, boiled down: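 Transgenic Tg(l-fabp:EGFP) zebrafish with fluorescent liver, exposed to compound added at 72 hpf. Liver imaged in vivo at 120 hpf. Read-outs were liver fluorescence and liver area index (liver area divided by lateral body area).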

Data set [17] can be described thus: Myelotoxicity in 6 hrs post fertilized transgenic mpx:GFP zebrafish embryo assessed as reduction in neutrophil occurrence at >= 80 uM measured at 72 hrs hrs post fertilization by fluorescence assay. The arrangement: species or system Danio rerio.
The next data set relates to Zaire ebolavirus. Briefly: Antiviral activity against VSV pseudotyped Ebolavirus Mayinga expressing GFP infected in human HeLa cells assessed as inhibition of viral infection at 10 uM pre-incubated for 2 hrs followed by viral infection and measured after 8 hrs by cell mask deep red staining based assay. Type of data set: functional, organism-based. The following applies: 1976. The method, boiled down:
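HeLa cells pretreated 2 h with compound, then infected with rVSV-EBOV-GP-GFP (8 h) or VSV-GFP (6 h), and stained with Cell Mask Deep Red. Relative inhibition = 1 minus (% GFP-expressing cells normalised to mock). Mean ± SD of three replicates, representative of three independent experiments.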

The test system of data set [18] is HeLa. The experiment in a line: Induction of lysosomotropism in human HeLa cells infected with Ebolavirus assessed as increase in fluorescence intensity of acid compartments at 10 uM for 1 hr by Lysosensor DND189 staining based assay. The class given is functional, cell-based. The method, boiled down:
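HeLa cells were pretreated 1 h with compound (Bafilomycin A1 at 0.01 μM as acidification control), then stained with LysoSensor DND 189 for 10 min and washed. Live imaging at Ex/Em 443/505 nm. Fluorescence intensity per area was quantified by image analysis. Eight wells per point, about 3000 cells/well, mean ± SD, three independent experiments.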

Data set [19] concerns HeLa. The experiment in a line: Induction of lysosomotropism in human HeLa cells infected with Ebolavirus assessed as increase in lysosome concentration in juxtanuclear region at 10 uM for 2 hrs by acridine orange staining based assay. Type of data set: functional, cell-based. The gist of the method:
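HeLa cells were pretreated with compound for 2 h, then given acridine orange for 30 min and washed. Red AO fluorescence in acidic compartments was imaged, and total intensity and average area were scored by high-content imaging. Eight wells per point, about 3000 cells/well, mean ± SD, representative of three independent experiments.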

For data set [20], the target named is Cathepsin B (Homo sapiens) (UniProt P07858). Briefly: Inhibition of cathepsin B activity in human HeLa cells at 10 uM after 12 hrs by magic red substrate based fluorescence assay. Type of data set: cell-based. The gist of the method:
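HeLa cells were exposed to compound for 12 h, then given the Magic Red cathepsin B peptide reporter, washed, and imaged at Ex/Em 590/630. Total intensity and average area of red fluorescence were scored by high-content analysis. Eight wells per point, about 3000 cells/well, mean ± SD, three independent experiments.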

Data set [21] relates to HeLa. The experiment in a line: Inhibition of lysosome fusion with autophagosome in human HeLa cells harboring GFP-LC3 assessed as increase in GFP-LC3-2 clustering at <50 uM after 6 hrs by Western blot analysis. The class given is functional, subcellular. The method, boiled down: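 HeLa cells were exposed to compound for 6 h, then lysed and analysed by Western blot.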
A general note: Immunoblotting shows a protein as a band on a membrane.

Each structure is given as a SMILES string. Active and inactive are the calls of the source. The rule behind the calls is not given here.

Usually EC50 stands for the midpoint of the concentration-response curve. With `CCN(CC)CCCC(C)Nc1ccnc2cc(Cl)ccc12` (stereo not drawn) [CHLOROQUINE], in the data set with Ebolavirus, the EC50 amounted to 16 µM. Also, the Activity entry in data set [1], in data set [2], in data set [3], in data set [4], in [5] and in data set [6] was “Non-Toxic” throughout. Moreover, the Activity result in data set [7], in [8], in data set [9], in data set [10], in [11] and in data set [12] was “Non-Toxic” each time. Also, the Activity result in data set [13] is on record as “Non-Toxic”; in data set [14], “Non-Toxic”; in data set [15], “Toxic”; in [16], “Toxic”; in data set [17], “Toxic”. Further, the result in the data set on Zaire ebolavirus and with HeLa [19] was Active. In addition, in the data set on HeLa [18], the outcome was inactive. Further, the inhibition result (in data set [20]; in the data set on HeLa [21]) was “inactive” throughout.

For the origin of these results see ChEMBL document CHEMBL4330057, “Second generation of diazachrysenes: Protection of Ebola virus infected mice and mechanism of action” (Eur J Med Chem, 2019).
